In ChEMBL document CHEMBL1144286, “Parallel synthesis of pteridine derivatives as potent inhibitors for hepatitis C virus NS5B RNA-dependent RNA polymerase” (Bioorg Med Chem Lett, 2005):

Molecular target: RNA-directed RNA polymerase (Hepacivirus hominis, UniProt O39930)
Test: Inhibitory concentration against RNA dependent RNA polymerase Nonstructural protein 5B of hepatitis C virus
Outline: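 Run per an earlier published HCV NS5B RdRp procedure. Compounds were dissolved in DMSO and then transferred into assay buffer. Each was tested in duplicate, and IC50 was taken as the concentration giving 50% inhibition of polymerase activity.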

Sequence of RNA-directed RNA polymerase (O39930 whole entry): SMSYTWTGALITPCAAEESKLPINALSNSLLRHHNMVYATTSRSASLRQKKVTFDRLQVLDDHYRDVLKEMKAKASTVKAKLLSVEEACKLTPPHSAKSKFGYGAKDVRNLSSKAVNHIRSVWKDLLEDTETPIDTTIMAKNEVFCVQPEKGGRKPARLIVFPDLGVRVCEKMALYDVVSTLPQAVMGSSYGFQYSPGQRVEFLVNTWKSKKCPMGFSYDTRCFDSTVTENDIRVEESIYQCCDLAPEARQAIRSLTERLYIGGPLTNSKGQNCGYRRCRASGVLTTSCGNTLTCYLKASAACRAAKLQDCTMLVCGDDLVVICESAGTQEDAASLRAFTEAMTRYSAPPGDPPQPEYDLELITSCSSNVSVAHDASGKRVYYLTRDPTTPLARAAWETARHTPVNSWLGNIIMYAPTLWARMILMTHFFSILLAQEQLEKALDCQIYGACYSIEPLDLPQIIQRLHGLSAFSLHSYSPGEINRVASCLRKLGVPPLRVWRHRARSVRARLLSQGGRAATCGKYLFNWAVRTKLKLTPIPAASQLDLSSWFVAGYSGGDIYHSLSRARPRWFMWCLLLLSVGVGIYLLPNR

| Compound | IC50 [µM] |
| --- | --- |
| COc1cccc(-c2nc3ncnc(O)c3nc2-c2cccc(OC)c2)c1 | > 100 |
| Oc1ncnc2nc(-c3ccccn3)c(-c3ccccn3)nc12 | > 100 |
| Fc1ccc(CCNc2ncnc3nc(-c4ccc(F)cc4)c(-c4ccc(F)cc4)nc23)cc1 | 26 |
| Oc1ncnc2nc(-c3ccco3)c(-c3ccco3)nc12 | 58 |
| COC(=O)C1CCCN1c1ncnc2nc(-c3ccc(F)cc3)c(-c3ccc(F)cc3)nc12 (configuration not stated) | 51 |
| Fc1ccc(-c2nc3ncnc(N4CCCCC4)c3nc2-c2ccc(F)cc2)cc1 | 68 |
| CCCCOCCCNc1ncnc2nc(-c3ccc(F)cc3)c(-c3ccc(F)cc3)nc12 | 73 |
| O=[N+]([O-])c1ccc(-c2nc3ncnc(O)c3nc2-c2ccccc2)cc1 | 30 |
| Oc1ncnc2nc(-c3ccc(F)cc3)c(-c3ccc(F)cc3)nc12 | 0.5 |
| Fc1ccc(-c2nc3ncnc(NCc4ccco4)c3nc2-c2ccc(F)cc2)cc1 | 2.9 |
| CCCCC(CC)CNc1ncnc2nc(-c3ccc(F)cc3)c(-c3ccc(F)cc3)nc12 (configuration not stated) | 10 |
| Fc1ccc(-c2nc3ncnc(NC4CCC4)c3nc2-c2ccc(F)cc2)cc1 | 2.1 |
| CC1CCC(Nc2ncnc3nc(-c4ccc(F)cc4)c(-c4ccc(F)cc4)nc23)CC1 (configuration not stated) | 1.3 |
| Fc1ccc(-c2nc3ncnc(NC4CCCCCC4)c3nc2-c2ccc(F)cc2)cc1 | 3.2 |
| CCNc1ncnc2nc(-c3ccc(F)cc3)c(-c3ccc(F)cc3)nc12 | 2.9 |
| CCCCOCCCNc1ncnc2nc(-c3ccccc3)c(-c3ccccc3)nc12 | 87 |
| Oc1ncnc2nc(-c3ccccc3)c(-c3ccccc3)nc12 | 15 |
| O=c1[nH]cnc2nc(-c3ccc(Br)cc3)c(-c3ccc(Br)cc3)nc12 | 30 |
| Cc1ccc(-c2nc3ncnc(O)c3nc2-c2ccc(C)cc2)cc1 | > 100 |

| Compound | IC50 [µM] |
| --- | --- |
| CCNc1ncnc2nc(-c3ccccc3)c(-c3ccccc3)nc12 | 16 |
| Cc1ccc(CNc2ncnc3nc(-c4ccccc4)c(-c4ccccc4)nc23)cc1 | > 100 |
| Fc1ccc(-c2nc3ncnc(NCCc4ccccc4)c3nc2-c2ccc(F)cc2)cc1 | 13 |
| Fc1ccc(CCNc2ncnc3nc(-c4ccccc4)c(-c4ccccc4)nc23)cc1 | > 100 |
| CCCC(C)Nc1ncnc2nc(-c3ccccc3)c(-c3ccccc3)nc12 (configuration not stated) | 6 |
| Cc1ccc(CNc2ncnc3nc(-c4ccc(F)cc4)c(-c4ccc(F)cc4)nc23)cc1 | 9.6 |
| O=c1[nH]cnc2nc(-c3ccccc3Cl)c(-c3ccccc3Cl)nc12 | > 100 |
| COc1ccc(-c2nc3ncnc(O)c3nc2-c2ccc(OC)cc2)cc1 | > 100 |
| CCCCCCNc1ncnc2nc(-c3ccccc3)c(-c3ccccc3)nc12 | > 100 |
| O=c1[nH]cnc2nc3c(nc12)C1CCCCC31 (configuration not stated) | > 100 |
| CN(C)c1ncnc2nc(-c3ccc(F)cc3)c(-c3ccc(F)cc3)nc12 | 21 |
| c1ccc(-c2nc3ncnc(NC4CCCCCC4)c3nc2-c2ccccc2)cc1 | 29 |
| O=c1[nH]cnc2nc3c4ccccc4c4ccccc4c3nc12 | > 100 |
| CCCC(C)Nc1ncnc2nc(-c3ccc(F)cc3)c(-c3ccc(F)cc3)nc12 (configuration not stated) | 1.5 |
| c1ccc(-c2nc3ncnc(N4CCCCC4)c3nc2-c2ccccc2)cc1 | > 100 |
| O=c1[nH]cnc2nc(-c3ccccc3)c(-c3ccc([N+](=O)[O-])cc3)nc12 | 23 |
| CCCCCCNc1ncnc2nc(-c3ccc(F)cc3)c(-c3ccc(F)cc3)nc12 | > 100 |
| COc1ccccc1CCNc1ncnc2nc(-c3ccc(F)cc3)c(-c3ccc(F)cc3)nc12 | 80 |
